Reference: article PMC6415545 (Nature, 2018)
Like-named read-outs stand apart in the source and are kept apart here. Marks after values point to notes of the source that are not given here.

What was measured:
[1] = target: T1, human UDP-α-D-glucose-6-dehydrogenase (hUGDH) (Homo sapiens, UniProt O60701); experiment: Transient state kinetics of UDP-Xyl binding; conditions: hUGDHFL versus hUGDHΔID
T1 sequence (O60701 1-464 limits assumed): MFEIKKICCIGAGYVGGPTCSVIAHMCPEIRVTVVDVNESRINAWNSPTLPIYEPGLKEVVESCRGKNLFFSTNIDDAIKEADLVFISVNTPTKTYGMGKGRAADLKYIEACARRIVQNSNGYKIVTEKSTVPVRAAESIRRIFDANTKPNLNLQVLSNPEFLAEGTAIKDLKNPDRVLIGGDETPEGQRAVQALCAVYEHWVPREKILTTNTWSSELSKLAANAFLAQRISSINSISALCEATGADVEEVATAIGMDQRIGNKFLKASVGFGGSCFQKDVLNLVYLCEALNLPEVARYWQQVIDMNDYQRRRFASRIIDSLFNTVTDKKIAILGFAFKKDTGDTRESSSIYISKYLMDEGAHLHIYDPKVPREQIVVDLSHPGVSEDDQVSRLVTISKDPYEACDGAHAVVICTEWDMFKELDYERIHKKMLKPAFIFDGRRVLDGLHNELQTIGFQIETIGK
In short: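 Stopped-flow intrinsic tryptophan fluorescence at 25 °C (dead time ~1.2 ms): 500 nM enzyme (syringe) mixed with varied UDP-Xyl, excitation 290 nm, emission cutoff filter below 320 nm. Traces were averaged over ≥ 4 replicates per concentration and inner-filter corrected. Six concentrations were globally fit by numerical simulation to a binding-plus-two-isomerization model, selected by confidence contour analysis. Binding free energy used a mM standard state.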

[2] = system: human UDP-α-D-glucose-6-dehydrogenase (hUGDH); format: biochemical; conditions: for Kcat: UDP-Glc saturation curves, global fit ± standard error
In short: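 100 nM hexamer (500 nM dimer constructs) in 50 mM HEPES pH 7.5, 50 mM NaCl, 5 mM EDTA, 25 °C, saturating NAD+, varied UDP-Glc and UDP-Xyl. NADH was read at 340 nm. Frieden fits of early progress curves gave vss.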

[3] = system: human UDP-α-D-glucose-6-dehydrogenase (hUGDH); experiment: Stopped-flow analysis of hUGDH hysteresis; format: biochemical; conditions: hUGDHFL versus hUGDHΔID, pre-steady state progress curves
In short: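 Stopped-flow, 25 °C. 500 nM full-length or tail-deleted enzyme in 50 mM HEPES pH 7.5, 50 mM NaCl, 5 mM EDTA was mixed 1:1 with buffer holding substrate and cofactor, giving 250 nM enzyme with both saturating. NADH absorbance at 340 nm was taken every 10–15 ms. Curves were fit to Frieden's equation for lag length; mean and s.d. from ≥ 6 curves.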

[4] = system: human UDP-α-D-glucose-6-dehydrogenase (hUGDH); experiment: Steady state kinetics: NAD+ substrate saturation curves; format: biochemical
In short: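 Separate 5-min, 25 °C pre-incubations of enzyme and substrate, then mixing. Enzyme was 100 nM hexameric hUGDH in 50 mM HEPES pH 7.5, 50 mM NaCl, 5 mM EDTA, with saturating UDP-Glc and varied NAD+. NADH was followed continuously at 340 nm (6220 M−1cm−1). Progress curves before 10% substrate depletion were fit to Frieden's equation for vss. Saturation curves were fit to the sigmoidal rate equation; n ≥ 10 data points.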

[5] = Thermodynamic shift assay; format: physicochemical; conditions: thermal denaturation, hUGDHFL-dimer versus hUGDHΔID-dimer (Fig. 3d)
In short: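 Dimeric constructs at 0.1 mg/mL with 5X SYPRO Orange in 50 mM HEPES pH 7.5, 50 mM NaCl, 5 mM EDTA were spun and equilibrated 20 min. Fluorescence (excitation 470–505 nm, emission 540–570 nm) was recorded every 30 s while heating from 25 to 80 °C at […] in a qPCR instrument. Buffer-control baselines were subtracted; N ≥ 3.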

B1: FL: full-length human UDP-α-D-glucose-6-dehydrogenase with the native 30-residue ID-tail (residues 465–494) (protein, UniProt O60701 1-494, looked up)
chain: MFEIKKICCIGAGYVGGPTCSVIAHMCPEIRVTVVDVNESRINAWNSPTLPIYEPGLKEVVESCRGKNLFFSTNIDDAIKEADLVFISVNTPTKTYGMGKGRAADLKYIEACARRIVQNSNGYKIVTEKSTVPVRAAESIRRIFDANTKPNLNLQVLSNPEFLAEGTAIKDLKNPDRVLIGGDETPEGQRAVQALCAVYEHWVPREKILTTNTWSSELSKLAANAFLAQRISSINSISALCEATGADVEEVATAIGMDQRIGNKFLKASVGFGGSCFQKDVLNLVYLCEALNLPEVARYWQQVIDMNDYQRRRFASRIIDSLFNTVTDKKIAILGFAFKKDTGDTRESSSIYISKYLMDEGAHLHIYDPKVPREQIVVDLSHPGVSEDDQVSRLVTISKDPYEACDGAHAVVICTEWDMFKELDYERIHKKMLKPAFIFDGRRVLDGLHNELQTIGFQIETIGKKVSSKRIPYAPSGEIPKFSLQDPPNKKPKV
modifications: full-length
For B1, which “enhancement of the initial UDP-Xyl binding step by the ID-tail” value [1] is on record?
The value was 4.4 fold.

What about the “gain in affinity of the initial UDP-Xyl binding step” value [1] of the same molecule?
The value was -0.9 kcal/mol.

And the Kcat [2]?
Its Kcat is 0.8 ± 0.01 s⁻¹.

What about the “slowing of the rate of activation hysteresis (E* to E) by the ID-tail” value [3] of the same molecule?
Its value is 39%.

And the “Hill (h)” value ([4]; NAD+ saturation (Equation 6))?
The value was 0.8 ± 0.1.

What about the Kcat ([4]; NAD+ saturation curves) of the same molecule?
The Kcat was 0.9 ± 0.08 S^-1.

What about the “K0.5 (NAD^+)” value ([4]; NAD+ saturation, sigmoidal rate equation (Equation 6), hexameric enzyme) of the same molecule?
The value was 0.8 ± 0.20 mM.

B2: hUGDH: human UDP-α-D-glucose-6-dehydrogenase, named without a construct (protein, UniProt O60701 1-494, looked up)
UDP-glucose 6-dehydrogenase: MFEIKKICCIGAGYVGGPTCSVIAHMCPEIRVTVVDVNESRINAWNSPTLPIYEPGLKEVVESCRGKNLFFSTNIDDAIKEADLVFISVNTPTKTYGMGKGRAADLKYIEACARRIVQNSNGYKIVTEKSTVPVRAAESIRRIFDANTKPNLNLQVLSNPEFLAEGTAIKDLKNPDRVLIGGDETPEGQRAVQALCAVYEHWVPREKILTTNTWSSELSKLAANAFLAQRISSINSISALCEATGADVEEVATAIGMDQRIGNKFLKASVGFGGSCFQKDVLNLVYLCEALNLPEVARYWQQVIDMNDYQRRRFASRIIDSLFNTVTDKKIAILGFAFKKDTGDTRESSSIYISKYLMDEGAHLHIYDPKVPREQIVVDLSHPGVSEDDQVSRLVTISKDPYEACDGAHAVVICTEWDMFKELDYERIHKKMLKPAFIFDGRRVLDGLHNELQTIGFQIETIGKKVSSKRIPYAPSGEIPKFSLQDPPNKKPKV
For B2, which “destabilization by the ID-tail” value [5] is on record?
Its value is 3.5 °C.

B3: FL-A136M: full-length hUGDH with the allostery quenching A136M substitution (protein, UniProt O60701 1-494, looked up, variant A136M)
chain: MFEIKKICCIGAGYVGGPTCSVIAHMCPEIRVTVVDVNESRINAWNSPTLPIYEPGLKEVVESCRGKNLFFSTNIDDAIKEADLVFISVNTPTKTYGMGKGRAADLKYIEACARRIVQNSNGYKIVTEKSTVPVRMAESIRRIFDANTKPNLNLQVLSNPEFLAEGTAIKDLKNPDRVLIGGDETPEGQRAVQALCAVYEHWVPREKILTTNTWSSELSKLAANAFLAQRISSINSISALCEATGADVEEVATAIGMDQRIGNKFLKASVGFGGSCFQKDVLNLVYLCEALNLPEVARYWQQVIDMNDYQRRRFASRIIDSLFNTVTDKKIAILGFAFKKDTGDTRESSSIYISKYLMDEGAHLHIYDPKVPREQIVVDLSHPGVSEDDQVSRLVTISKDPYEACDGAHAVVICTEWDMFKELDYERIHKKMLKPAFIFDGRRVLDGLHNELQTIGFQIETIGKKVSSKRIPYAPSGEIPKFSLQDPPNKKPKV
modifications: full-length
With B3 as the molecule, how does the Kcat [2] read?
Its Kcat is 0.7 ± 0.01 s⁻¹.

And the “ΔΔG, change in UDP-Xyl binding free energy” value ([2]; relative to the hUGDHΔID-A136M)?
The value was 0.03^g kcal•mol^-1.
